Measured values: ChEMBL document CHEMBL3097989, “Antimicrobial activity of de novo designed cationic peptides against multi-resistant clinical isolates” (Eur J Med Chem, 2014)
Activity calls are given as the source filed them. Where a SMILES comes first, the peptide text is derived from it.

Columns and labels:
Pseudomonas aeruginosa [1] = assay: Antibacterial activity against Pseudomonas aeruginosa M13513 clinical isolate expressing blaKPC-2 gene by microdilution test; format: functional
Outline: (§1)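 MIC by standard broth microdilution following CLSI recommendations, in Mueller Hinton broth supplemented with Ca²⁺ (20-25mg/L) and Mg²⁺ (10-12.5mg/L); peptides tested against a panel of multi-resistant clinical isolates plus ATCC reference strains.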

Pseudomonas aeruginosa [2] = assay: Antibacterial activity against Pseudomonas aeruginosa ATCC 27853 by microdilution test; format: functional; outline: as §1
[3] = Toxicity in human RBC assessed as hemolytic activity relative to control; format: cell-based, Erythrocyte; details: red blood cells (RBC), read-out: Activity
Outline: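 Heparinized human whole blood diluted 3x in PBS and centrifuged 10 min at 1500 rpm, repeated three times. Cells resuspended to 10% (v/v), then diluted to about 0.5% (v/v). Peptides added at various concentrations for 30 min at 37 °C. Supernatant absorbance read at 550 nm. Lysis calculated against buffer (0%) and water (100%). Readings taken in triplicate and averaged.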

Staphylococcus cohnii = assay: Antibacterial activity against Staphylococcus cohnii M6767 clinical isolate expressing mecA gene by microdilution test; format: functional
Outline: (§2)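 MIC by standard broth microdilution following CLSI recommendations, in Mueller Hinton broth supplemented with Ca²⁺ (20-25 mg/L) and Mg²⁺ (10-12.5 mg/L); ATCC reference strains included in the panel.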

Staphylococcus warneri = assay: Antibacterial activity against Staphylococcus warneri M6823 clinical isolate expressing mecA gene by microdilution test; format: functional; outline: as §2
Staphylococcus aureus [4] = assay: Antibacterial activity against Staphylococcus aureus M6794 clinical isolate expressing mecA gene by microdilution test; format: functional; outline: as §2
Staphylococcus aureus [5] = assay: Antibacterial activity against Staphylococcus aureus ATCC 29213 by microdilution test; format: functional; outline: as §2
Escherichia coli = assay: Antibacterial activity against Escherichia coli ATCC 25922 by microdilution test; format: functional; outline: as §1
Klebsiella pneumoniae [6] = assay: Antibacterial activity against Klebsiella pneumoniae M13540 clinical isolate expressing blaKPC-2 gene by microdilution test; format: functional; outline: as §1
Klebsiella pneumoniae [7] = assay: Antibacterial activity against Klebsiella pneumoniae M9170 clinical isolate expressing blaOXA-GIII gene by microdilution test; format: functional; outline: as §1
Klebsiella pneumoniae [8] = assay: Antibacterial activity against Klebsiella pneumoniae M9491 clinical isolate expressing blaMOX gene by microdilution test; format: functional; outline: as §1
Klebsiella pneumoniae [9] = assay: Antibacterial activity against Klebsiella pneumoniae M9140 clinical isolate expressing blaCIT gene by microdilution test; format: functional; outline: as §1
Klebsiella pneumoniae [10] = assay: Antibacterial activity against Klebsiella pneumoniae PFAV3 by microdilution test; format: functional; outline: as §1
Acinetobacter sp. [11] = assay: Antibacterial activity against Acinetobacter sp. M9013 clinical isolate expressing blaOXA-51 and blaIMP gene by microdilution test; format: functional; outline: as §1
Acinetobacter sp. [12] = assay: Antibacterial activity against Acinetobacter sp. M7978 clinical isolate expressing blaIMP-1 gene by microdilution test; format: functional; outline: as §1
Acinetobacter sp. [13] = assay: Antibacterial activity against Acinetobacter sp. M5949 clinical isolate expressing blaOXA-23 and blaOXA-GVI gene by microdilution test; format: functional; outline: as §1
Acinetobacter sp. [14] = assay: Antibacterial activity against Acinetobacter sp. M5277 clinical isolate expressing blaPER gene by microdilution test; format: functional; outline: as §1
Acinetobacter sp. [15] = assay: Antibacterial activity against Acinetobacter sp. PFAV1 clinical isolate expressing blaOXA-51, blaOXA-58 and blaPER gene by microdilution test; format: functional; outline: as §1
Acinetobacter sp. [16] = assay: Antibacterial activity against Acinetobacter sp. M7489 clinical isolate expressing blaOXA-51 and blaTEM gene by microdilution test; format: functional; outline: as §1
Acinetobacter sp. [17] = assay: Antibacterial activity against Acinetobacter sp. M5179 clinical isolate expressing blaOXA-51 gene by microdilution test; format: functional; outline: as §1
Acinetobacter sp. [18] = assay: Antibacterial activity against Acinetobacter sp. M5282 clinical isolate expressing blaOXA-51 gene by microdilution test; format: functional; outline: as §1
Acinetobacter sp. [19] = assay: Antibacterial activity against Acinetobacter sp. M9665 clinical isolate expressing blaOXA-51 gene by microdilution test; format: functional; outline: as §1
Acinetobacter sp. [20] = assay: Antibacterial activity against Acinetobacter sp. M13523 clinical isolate expressing blaOXA-51 gene by microdilution test; format: functional; outline: as §1
Pseudomonas aeruginosa [21] = assay: Antibacterial activity against Pseudomonas aeruginosa M7712 clinical isolate expressing blaSPM gene by microdilution test; format: functional; outline: as §2
Pseudomonas aeruginosa [22] = assay: Antibacterial activity against Pseudomonas aeruginosa M7525 clinical isolate expressing blaSPM gene by microdilution test; format: functional; outline: as §2
Pseudomonas aeruginosa [23] = assay: Antibacterial activity against Pseudomonas aeruginosa M5200 clinical isolate expressing blaVIM and blaGES-1 gene by microdilution test; format: functional; outline: as §2
Pseudomonas aeruginosa [24] = assay: Antibacterial activity against Pseudomonas aeruginosa M5109 clinical isolate expressing blaVIM and blaGES-1 gene by microdilution test; format: functional; outline: as §2
Pseudomonas aeruginosa [25] = assay: Antibacterial activity against Pseudomonas aeruginosa M7728 clinical isolate expressing blaIMP gene by microdilution test; format: functional; outline: as §2
Pseudomonas aeruginosa [26] = assay: Antibacterial activity against Pseudomonas aeruginosa M7723 clinical isolate expressing blaKPC-2 gene by microdilution test; format: functional; outline: as §2
Pseudomonas aeruginosa [27] = assay: Antibacterial activity against Pseudomonas aeruginosa M11005 clinical isolate expressing blaKPC-2 gene by microdilution test; format: functional; outline: as §1
Pseudomonas aeruginosa [28] = assay: Antibacterial activity against Pseudomonas aeruginosa M7907 clinical isolate expressing blaPER gene by microdilution test; format: functional; outline: as §2
Pseudomonas aeruginosa [29] = assay: Antibacterial activity against Pseudomonas aeruginosa M5470 by microdilution test; format: functional; outline: as §2
Pseudomonas aeruginosa [30] = assay: Antibacterial activity against Pseudomonas aeruginosa PCOS12 by microdilution test; format: functional; outline: as §2
Enterococcus gallinarum [31] = assay: Antibacterial activity against Enterococcus gallinarum M2723 clinical isolate expressing vanC1 and vanA gene by microdilution test; format: functional; outline: as §1
Enterococcus gallinarum [32] = assay: Antibacterial activity against Enterococcus gallinarum M2685 clinical isolate expressing vanC1 and vanA gene by microdilution test; format: functional; outline: as §1
Enterococcus faecium [33] = assay: Antibacterial activity against Enterococcus faecium M2664 clinical isolate expressing vanA gene by microdilution test; format: functional; outline: as §1
Enterococcus faecium [34] = assay: Antibacterial activity against Enterococcus faecium M2304 clinical isolate expressing vanA gene by microdilution test; format: functional; outline: as §1
Enterococcus faecium [35] = assay: Antibacterial activity against Enterococcus faecium M2481 clinical isolate expressing vanB gene by microdilution test; format: functional; outline: as §1
Enterococcus faecium [36] = assay: Antibacterial activity against Enterococcus faecium M6261 by microdilution test; format: functional; outline: as §1
Enterococcus faecium [37] = assay: Antibacterial activity against Enterococcus faecium M2619 clinical isolate expressing vanB gene by microdilution test; format: functional; outline: as §1
Enterococcus faecium [38] = assay: Antibacterial activity against Enterococcus faecium PZAP95 by microdilution test; format: functional; outline: as §1
Enterococcus faecalis [39] = assay: Antibacterial activity against Enterococcus faecalis M6983 clinical isolate expressing vanA gene by microdilution test; format: functional; outline: as §1
Enterococcus faecalis [40] = assay: Antibacterial activity against Enterococcus faecalis M4449 clinical isolate expressing vanA gene by microdilution test; format: functional; outline: as §1
Enterococcus faecalis [41] = assay: Antibacterial activity against Enterococcus faecalis M6383 clinical isolate expressing vanA gene by microdilution test; format: functional; outline: as §1
Enterococcus faecalis [42] = assay: Antibacterial activity against Enterococcus faecalis M4992 clinical isolate expressing vanA gene by microdilution test; format: functional; outline: as §1
Enterococcus faecalis [43] = assay: Antibacterial activity against Enterococcus faecalis M6534 clinical isolate expressing vanB gene by microdilution test; format: functional; outline: as §1
Enterococcus faecalis [44] = assay: Antibacterial activity against Enterococcus faecalis M4899 clinical isolate expressing vanB gene by microdilution test; format: functional; outline: as §1
Enterococcus faecalis [45] = assay: Antibacterial activity against Enterococcus faecalis ATCC 51299 clinical isolate expressing vanB gene by microdilution test; format: functional; outline: as §1
Enterococcus faecalis [46] = assay: Antibacterial activity against Enterococcus faecalis ATCC 29212 by microdilution test; format: functional; outline: as §1

CC[C@H](C)[C@H](NC(=O)[C@H](CCCCN)NC(=O)[C@H](CCCNC(=N)N)NC(=O)[C@H](CC(N)=O)NC(=O)CNC(=O)[C@H](CCCNC(=N)N)NC(=O)[C@H](Cc1ccccc1)NC(=O)[C@@H](NC(=O)[C@H](CS)NC(=O)[C@H](Cc1cnc[nH]1)NC(=O)[C@H](CC(C)C)NC(=O)[C@@H]1CCCN1C(=O)[C@H](CCC(N)=O)NC(=O)[C@@H]1CCCN1C(=O)[C@@H](NC(=O)[C@H](CC(N)=O)NC(=O)[C@@H]1CCCN1C(=O)[C@H](CC(C)C)NC(=O)CNC(=O)[C@@H](NC(=O)CNC(=O)[C@H](CO)NC(=O)[C@H](CC(C)C)NC(=O)[C@H](CC(C)C)NC(=O)[C@H](CC(=O)O)NC(=O)[C@H](CS)NC(=O)[C@@H](NC(=O)[C@@H](N)[C@@H](C)O)[C@@H](C)O)C(C)C)C(C)C)C(C)C)C(=O)N[C@@H](CCCCN)C(=O)N[C@@H](Cc1c[nH]c2ccccc12)C(N)=O (H-TTCDLLSGVGLPNVPQPLHCVFRGNRKIKW-NH2)
1.72%: hemolysis [3]
inactive: MIC90 (Pseudomonas aeruginosa [1]) | MIC90 (Pseudomonas aeruginosa [2]) | MIC90 (Staphylococcus cohnii) | MIC90 (Staphylococcus warneri) | MIC90 (Staphylococcus aureus [4]) | MIC90 (Staphylococcus aureus [5]) | MIC90 (Escherichia coli) | MIC90 (Klebsiella pneumoniae [6])

H-FGKEKKAWWRRRKWLK-NH2
1.5%: hemolysis [3]
inactive: MIC90 (Klebsiella pneumoniae [7]) | MIC90 (Klebsiella pneumoniae [8]) | MIC90 (Klebsiella pneumoniae [9]) | MIC90 (Klebsiella pneumoniae [10]) | MIC90 (Acinetobacter sp. [11]) | MIC90 (Acinetobacter sp. [12]) | MIC90 (Acinetobacter sp. [13]) | MIC90 (Acinetobacter sp. [14]) | MIC90 (Acinetobacter sp. [15]) | MIC90 (Acinetobacter sp. [16]) | MIC90 (Acinetobacter sp. [17]) | MIC90 (Acinetobacter sp. [18]) | MIC90 (Acinetobacter sp. [19]) | MIC90 (Acinetobacter sp. [20]) | MIC90 (Pseudomonas aeruginosa [21]) | MIC90 (Pseudomonas aeruginosa [22]) | MIC90 (Pseudomonas aeruginosa [23]) | MIC90 (Pseudomonas aeruginosa [24]) | MIC90 (Pseudomonas aeruginosa [25]) | MIC90 (Pseudomonas aeruginosa [26]) | MIC90 (Pseudomonas aeruginosa [27]) | MIC90 (Pseudomonas aeruginosa [1]) | MIC90 (Pseudomonas aeruginosa [28]) | MIC90 (Pseudomonas aeruginosa [29]) | MIC90 (Pseudomonas aeruginosa [30]) | MIC90 (Pseudomonas aeruginosa [2]) | MIC90 (Enterococcus gallinarum [31]) | MIC90 (Enterococcus gallinarum [32]) | MIC90 (Enterococcus faecium [33]) | MIC90 (Enterococcus faecium [34]) | MIC90 (Enterococcus faecium [35]) | MIC90 (Enterococcus faecium [36]) | MIC90 (Enterococcus faecium [37]) | MIC90 (Enterococcus faecium [38]) | MIC90 (Enterococcus faecalis [39]) | MIC90 (Enterococcus faecalis [40]) | MIC90 (Enterococcus faecalis [41]) | MIC90 (Enterococcus faecalis [42]) | MIC90 (Enterococcus faecalis [43]) | MIC90 (Enterococcus faecalis [44]) | MIC90 (Enterococcus faecalis [45]) | MIC90 (Enterococcus faecalis [46]) | MIC90 (Escherichia coli) | MIC90 (Klebsiella pneumoniae [6])
